Test results from ChEMBL document CHEMBL5331102, “Novel S1R agonists counteracting NMDA excitotoxicity and oxidative stress: A step forward in the discovery of neuroprotective agents” (Eur J Med Chem, 2023).
Converted amounts (≈) assume the structure as drawn. The source made the active and inactive calls. The rule behind the calls is not given here.

What was measured:
[1] = target: T1, Sigma non-opioid intracellular receptor 1 (Homo sapiens, UniProt Q99720); assay: Displacement of [3H]-(+)-pentazocine from sigma 1 receptor (unknown origin) at 25 nM by scintillation counting analysis; conditions: filed as agonist
T1 sequence (Q99720 whole entry): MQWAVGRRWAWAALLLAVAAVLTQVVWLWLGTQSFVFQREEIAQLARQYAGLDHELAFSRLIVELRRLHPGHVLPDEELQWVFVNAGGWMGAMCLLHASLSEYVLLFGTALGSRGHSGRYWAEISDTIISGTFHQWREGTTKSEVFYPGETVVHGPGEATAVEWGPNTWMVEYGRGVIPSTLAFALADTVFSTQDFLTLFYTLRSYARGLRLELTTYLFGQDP
How it was run: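 Single-concentration screen at 25 nM test compound against [3H](+)pentazocine (15 nM) at S1R; scintillation counting; result given as % inhibition of control specific binding, i.e. 100 minus measured/control specific binding ×100.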

[2] = target: Glutamate [NMDA] receptor (Homo sapiens) (UniProt Q05586+Q12879+Q13224+O15399+O60391+Q14957+Q8TCU5); assay: Displacement of [3H]CGP39653 from human NMDAR at 25 nM by scintillation counting analysis; format: protein-complex assay
How it was run: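 NMDA receptor binding with [3H]CGP39653 (5 nM) as radioligand, test compound at 25 nM; displacement read by scintillation counting and reported as % inhibition of control specific binding.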

[3] = target: T1, Sigma non-opioid intracellular receptor 1; assay: Displacement of [3H]-(+)-pentazocine from sigma 1 receptor (unknown origin) assessed as inhibition constant by scintillation counting analysis
How it was run: (§1)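 Radioligand displacement at S1R with [3H](+)pentazocine (15 nM) and at S2R with [3H]DTG (25 nM); S2R assay includes 1 μM cold (+)pentazocine to mask S1R sites. Bound radioactivity counted by scintillation. IC50 and Hill slope from non-linear Hill fit of competition curves; Ki by Cheng–Prusoff using radioligand concentration and KD from Scatchard plot.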

[4] = target: Sigma intracellular receptor 2 (Homo sapiens, UniProt Q5BJF2); assay: Displacement of [3H]DTG from sigma 2 receptor (unknown origin) assessed as inhibition constant by scintillation counting analysis; how it was run: as §1
Sequence of Sigma intracellular receptor 2 (Q5BJF2 whole entry): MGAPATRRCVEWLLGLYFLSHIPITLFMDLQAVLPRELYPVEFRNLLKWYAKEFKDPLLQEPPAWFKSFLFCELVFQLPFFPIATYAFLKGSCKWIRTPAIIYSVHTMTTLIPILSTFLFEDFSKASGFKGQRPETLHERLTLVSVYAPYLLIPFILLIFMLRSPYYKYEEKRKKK

[5] = Selectivity index, ratio of Ki for displacement of [3H]DTG from sigma 2 receptor (unknown origin) to Ki for displacement of [3H]-(+)-pentazocine from sigma 1 receptor (unknown origin)
PC-12 [6] = assay: Neuroprotective activity in rat PC12 cells assessed as induction of NGF-mediated neurite outgrowth at 0.1 to 5 uM by neurite outgrowth assay; format: functional, cell-based; conditions: dose 0.1-5 µM
How it was run: (§2)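 PC12 cells stimulated with NGF (2.5 nM) and treated with compound up to 5 μM, alone or after pre-treatment with S1R antagonist NE-100 (3 μM); read-out is percentage of cells bearing neurite sprouts; mean ± SEM of three independent experiments.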

SH-SY5Y [7] = assay: Cytotoxicity against human SH-SY5Y cells assessed as cell death at 0.1 to 50 uM incubated for 72 hrs by MTT assay; format: toxicity, cell-based; conditions: dose 0.1-50 µM
How it was run: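 SH-SY5Y cells kept in DMEM/10% FBS, 2 mM glutamine, 37 °C, 5% CO2; ~7000 cells/well, after 1 day given compound (six concentrations, 0.1–100 μM; DMSO stocks 10 mM) in 2% FBS medium for 72 h. MTT (0.5% w/v, 2 h), formazan dissolved in DMSO, absorbance read; triplicates, % of untreated control.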

PC-12 [8] = assay: Neuroprotective activity in rat PC12 cells assessed as induction of NGF-mediated neurite outgrowth at 0.1 to 5 uM in presence of NE-100 by neurite outgrowth assay; format: functional, cell-based; conditions: dose 0.1-5 µM; how it was run: as §2
SH-SY5Y [9] = assay: Neuroprotective activity in human SH-SY5Y cells assessed as prevention of rotenone induced cell damage by measuring cell viability at 1 uM preincubated with PB212 for 1hrs followed by compound addition in presence of rotenone and measured after 24 hrs by MTT assay; format: functional, cell-based
How it was run: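 SH-SY5Y cells pre-incubated 1 h with S1R antagonist PB212 (5 μM), then treated with compound (1 or 5 μM) plus PB212 (5 μM) and either rotenone 25 μM or NMDA 250 μM for 24 h; viability by MTT; two-way ANOVA with Bonferroni post hoc test.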

SH-SY5Y [10] = assay: Neuroprotective activity in human SH-SY5Y cells assessed as prevention of oligomycin induced cell damage by measuring cell viability at 0.1 to 5 uM incubated for 24 hrs in presence of oligomycin by MTT assay; format: functional, cell-based; conditions: dose 0.1-5 µM
How it was run: (§3)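 SH-SY5Y cells (~7000/well) co-incubated 24 h at 37 °C in 2% FBS medium with toxic stimulus (NMDA 250 μM or oligomycin 2.5 μM) plus compound at 0.1–5 μM. Viability by MTT, expressed as % of control.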

SH-SY5Y [11] = assay: Neuroprotective activity in human SH-SY5Y cells assessed as prevention of NMDA induced cytotoxicity by measuring cell viability at 0.1 to 5 uM incubated for 24 hrs in presence of NMDA by MTT assay; format: functional, cell-based; conditions: dose 0.1-5 µM; how it was run: as §3
PANC-1 = assay: Cytotoxicity against human PANC-1 cells assessed as reduction in cell survival rate at 100 uM incubated for 48 to 72 hrs by MTT assay; format: toxicity, cell-based; conditions: panc-1, 100 µM, time 48-72 hrs
How it was run: (§4)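 Cancer lines grown in Ham's F-12K or DMEM with 10% FBS, used in exponential growth; seeded 2500 cells/well, exposed to 0.1–100 μM for 24, 48 and 72 h continuous. Viability by CellTiter 96 AQueous One (tetrazolium) absorbance at 490 nm; three independent experiments in quadruplicate, % survival vs untreated.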

LoVo = assay: Cytotoxicity against human LoVo cells assessed as reduction in cell survival rate at 100 uM incubated for 48 to 72 hrs by MTT assay; format: toxicity, cell-based; conditions: time 48-72 hrs; how it was run: as §4
[12] = Thermodynamic solubility of the compound in HC1/KCl buffer at pH 1.2 incubated for 24 hrs; format: physicochemical; conditions: HCl/KCl buffer, read-out: Therm_solubility
How it was run: (§5)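 10 mM DMSO stock diluted 1:100 into buffer (HCl/KCl pH 1.2; KH2PO4/NaOH pH 6.8; KH2PO4/Na2HPO4 pH 7.4), 1% v/v DMSO final; shaken 24 h at 1200 rpm, filtered through 0.45 μm polycarbonate membrane, filtrate diluted 1:1 with MeOH and analysed.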

[13] = Thermodynamic solubility of the compound in KH2PO4/NaOH buffer at pH 6.8 incubated for 24 hrs; format: physicochemical; conditions: read-out: Therm_solubility; how it was run: as §5
[14] = Dissociation constant, pKa of the compound; format: physicochemical
[15] = Lipophilicity, logP of the compound; format: physicochemical; conditions: octanol/water
[16] = Toxicity in Zebrafish embryos assessed as morphological abnormality at 0.1 to 50 uM incubated for 5 days by Teratogenic test; design: species or system Danio rerio, Embryo; conditions: in vivo, 120 h, dose 0.1-50 µM, time 5 day
How it was run: (§6)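 Tg(GFAP:GFP) zebrafish embryos from 2 female × 1 male matings, 8 embryos per control or concentration, exposed from 1 h post-fertilization and kept at 28 °C for about 5 days without medium change. At 5 dpf (120 h) mortality and developmental abnormalities (tail shape, heart, pigmentation) were scored, with morphology given a severity score.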

[17] = Toxicity in Zebrafish embryos assessed as death at 10 uM incubated for 5 days by Teratogenic test; design: species or system Danio rerio, Embryo; conditions: in vivo, time 5 day, read-out: Activity; how it was run: as §6
[18] = Toxicity in Zebrafish embryos assessed as death at 50 uM incubated for 5 days by Teratogenic test; design: species or system Danio rerio, Embryo; conditions: in vivo, 120 h, time 5 day; how it was run: as §6
SH-SY5Y [19] = assay: Cytotoxicity against human SH-SY5Y cells assessed as cell viability at 100 uM incubated for 72 hrs by MTT assay

| SMILES | Activity [1] [%] | Activity [2] [%] | Ki [3] [nM] | Ki [4] [nM] | Ratio Ki [5] | Activity (PC-12 [6]) | Activity (SH-SY5Y [7]) | Activity (PC-12 [8]) | Activity (SH-SY5Y [9]) | Activity (SH-SY5Y [10]) | Activity (SH-SY5Y [11]) | Activity (PANC-1) [%] | Activity (LoVo) [%] | solubility thermodynamic at 24 h [12] [µg/mL] | solubility thermodynamic at 24 h [13] [µg/mL] | pKa [14] | logP [15] | Activity [16] | mortality at 120 h, 10 µM [17] [%] | Activity [18] | also measured |
| --- | --- | --- | --- | --- | --- | --- | --- | --- | --- | --- | --- | --- | --- | --- | --- | --- | --- | --- | --- | --- | --- |
| c1ccc(CC2CCN(CCOc3ccccc3)CC2)cc1 | > 95 | < 11.9 | 0.93 | 72 | 77 | Dose-Dependent Effect | Non-Toxic | inactive | inactive | inactive | Active | 20 | 40 | 7800 (≈ 26.4 mM) | 7800 (≈ 26.4 mM) | 8.56 | 4 | Toxic | 50 | Toxic | Activity (SH-SY5Y [19]): 76% |
| c1ccc(CC2CCN(CCCOc3ccccc3)CC2)cc1 | > 95 | < 11.9 | 1.1 | 88 | 80 | Dose-Dependent Effect | Non-Toxic | inactive | inactive | inactive | Active | 20 | 40 | 2800 (≈ 9.05 mM) | 2800 (≈ 9.05 mM) | 9.26 | 4.38 | Toxic | 100 | Toxic | Activity (SH-SY5Y [19]): 82% |
